Paper PMC7134334 (Neuropharmacology, 2016)

Key:
[1] = system: WT Kv3.1 channels and VSD chimeras (S1-S4, S1-S3a, S3b-S4); type: cell-based; settings: block calculated at depolarizing potentials of V1/2 +30 mV
[2] = system: Kv2.1 V404T_S3b-S4_3.1; assay: Patch-clamp current inhibition by gambierol, Kv2.1 V404T_S3b-S4_3.1 chimera; type: cell-based
Outline: (§1)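 Ltk− mouse fibroblasts (DMEM, 10% horse serum) transiently PEI-transfected with 15–200 ng cDNA, recorded ~20–28 h later at 20–23 °C. Bath (mM): NaCl 130, KCl 4, CaCl2 1.8, MgCl2 1, HEPES 10, glucose 10, pH 7.35. Pipette: KCl 110, K4BAPTA 5, K2ATP 5, MgCl2 1, HEPES 10, pH 7.2. Fast-perfused, final DMSO ≤0.5%. Fraction of current left at +40 mV Hill-fitted for IC50. Cells with >5 mV voltage error excluded. Mean ± SEM over cells.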

[3] = system: Kv3.1_S1-S3a_2.1; assay: Patch-clamp current inhibition by gambierol, Kv3.1_S1-S3a_2.1 chimera; type: cell-based; settings: read-out: IC50 (concentration that induces 50% current inhibition); Kv3.1_S1-S3a_2.1 in Ltk− cells; n = 3
Outline: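 Ltk− mouse fibroblasts (DMEM, 10% horse serum) transiently PEI-transfected with channel cDNA and patch-clamped 20–28 h later at 20–23 °C. Bath (mM): NaCl 130, KCl 4, CaCl2 1.8, MgCl2 1, HEPES 10, glucose 10, pH 7.35; pipette KCl-based with BAPTA, ATP, pH 7.2. Toxin perfused from DMSO stock (final DMSO ≤0.5%). Remaining current at +40 mV Hill-fitted for IC50; mean ± SEM over cells.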

[4] = system: Kv3.1_S3b-S4_2.1; assay: Patch-clamp current inhibition by gambierol, Kv3.1_S3b-S4_2.1 chimera; type: cell-based; settings: read-out: IC50 (concentration that induces 50% current inhibition); Kv3.1_S3b-S4_2.1 in Ltk− cells; n = 4
Outline: as §1

[5] = target: T1, Kv3.1 (Homo sapiens, UniProt P48547); settings: ref Kopljar et al., 2013; cited from earlier work
T1 sequence (P48547 1-511): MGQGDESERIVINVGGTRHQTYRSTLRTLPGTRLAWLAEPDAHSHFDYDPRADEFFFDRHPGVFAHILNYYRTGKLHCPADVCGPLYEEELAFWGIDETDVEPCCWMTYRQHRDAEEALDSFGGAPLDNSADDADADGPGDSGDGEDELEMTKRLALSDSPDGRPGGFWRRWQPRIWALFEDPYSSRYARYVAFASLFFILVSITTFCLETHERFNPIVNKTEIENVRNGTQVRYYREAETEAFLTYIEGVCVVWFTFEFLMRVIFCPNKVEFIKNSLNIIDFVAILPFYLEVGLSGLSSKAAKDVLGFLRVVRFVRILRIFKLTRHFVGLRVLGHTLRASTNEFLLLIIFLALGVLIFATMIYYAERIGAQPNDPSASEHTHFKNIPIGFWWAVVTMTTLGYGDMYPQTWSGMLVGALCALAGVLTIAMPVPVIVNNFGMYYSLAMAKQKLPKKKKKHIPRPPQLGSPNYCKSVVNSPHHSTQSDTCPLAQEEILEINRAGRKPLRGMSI

[6] = target: T1, Kv3.1; assay: Patch-clamp current inhibition by gambierol, WT Kv3.1 in Ltk− cells; type: cell-based; settings: read-out: IC50 (concentration that induces 50% current inhibition); WT Kv3.1 expressed in Ltk− cells; mean ± SEM
Outline: as §1

[7] = system: Kv3.1_S1-S4_2.1; assay: Patch-clamp current inhibition by gambierol, Kv3.1_S1-S4_2.1 chimera; type: cell-based; settings: read-out: IC50 (concentration that induces 50% current inhibition); Kv3.1_S1-S4_2.1 in Ltk− cells; n = 4
Outline: as §1

Structure (SMILES)	differences in IC50 values between WT channels and chimeras [1] [fold]	fold difference compared to the Kv2.1 V404T mutant ([2]; Kv2.1 V404T_S3b-S4_3.1 vs previously reported Kv2.1 V404T value)	IC50 ([2]; read-out: IC50 (concentration that induces 50% current inhibition), Kv2.1 V404T_S3b-S4_3.1 in Ltk− cells, n = 3) [nM]	IC50 [3] [nM]	IC50 [4] [nM]	shift of the voltage dependence of activation to more positive potentials [5]	IC50 [6] [nM]	IC50 [7] [nM]
O=C(NCC1CCCCN1)c1cc(OCC(F)(F)F)ccc1OCC(F)(F)F (centres unmarked) [Flecainide]	< 2	–	–	–	–	–	–	–
C=CC/C=C\C=C/[C@H]1O[C@H]2C[C@H]3O[C@H]4CC[C@H]5O[C@H]6C[C@@]7(C)O[C@@]8(C)[C@@H](O)C[C@H](CCCO)O[C@@H]8C[C@@H]7O[C@@H]6C[C@@H]5O[C@]4(C)C[C@]3(C)O[C@@H]2C=C[C@]1(C)O [gambierol, Gambierol]	–	~ 2 fold	900 ± 41	1.9 ± 0.2	143 ± 28	more than +120 mV	1.2 ± 0.2	280 ± 40
